# Reference: ChEMBL document CHEMBL3108749, “Discovery of a non-estrogenic irreversible inhibitor of 17β-hydroxysteroid dehydrogenase type 1 from 3-substituted-16β-(m-carbamoylbenzyl)-estradiol derivatives” (J Med Chem, 2014)
# How the values were obtained:
# [1] = target: T1, 3-keto-steroid reductase/17-beta-hydroxysteroid dehydrogenase 7 (Homo sapiens) (UniProt P56937); experiment: Inhibition of 17-beta HSD7 (unknown origin) transfected in HEK293 cells using [14C]E1 as substrate at 10 uM; assay type: cell-based
# T1 sequence (whole entry): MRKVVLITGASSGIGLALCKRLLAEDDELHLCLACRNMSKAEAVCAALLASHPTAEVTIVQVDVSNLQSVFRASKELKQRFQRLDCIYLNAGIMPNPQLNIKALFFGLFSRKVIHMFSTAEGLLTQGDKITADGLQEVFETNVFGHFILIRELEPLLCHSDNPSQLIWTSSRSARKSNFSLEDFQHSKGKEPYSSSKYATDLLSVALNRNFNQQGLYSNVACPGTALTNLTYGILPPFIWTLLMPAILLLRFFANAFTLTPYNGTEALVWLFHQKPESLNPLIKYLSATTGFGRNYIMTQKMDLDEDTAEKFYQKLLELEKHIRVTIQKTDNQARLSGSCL
# In short: (§1)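 Stably transfected HEK-293 cells in stripped-serum MEM with G418 and insulin, seeded 48 h. Then treated with compound in DMSO (<0.5% final) plus 60 nM substrate: [14C]-E2 for 17β-HSD2, [14C]-E1 for 17β-HSD7 and 17β-HSD12. Stopped at 12–25% substrate conversion; ether extraction, TLC, radiolabel quantification; triplicates, at least two experiments.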
# [2] = target: T2, Very-long-chain 3-oxoacyl-CoA reductase (Homo sapiens) (UniProt Q53GQ0); experiment: Inhibition of 17-beta HSD12 (unknown origin) transfected in HEK293 cells using [14C]E1 as substrate at 10 uM; assay type: cell-based; in short: as §1
# T2 sequence (whole entry): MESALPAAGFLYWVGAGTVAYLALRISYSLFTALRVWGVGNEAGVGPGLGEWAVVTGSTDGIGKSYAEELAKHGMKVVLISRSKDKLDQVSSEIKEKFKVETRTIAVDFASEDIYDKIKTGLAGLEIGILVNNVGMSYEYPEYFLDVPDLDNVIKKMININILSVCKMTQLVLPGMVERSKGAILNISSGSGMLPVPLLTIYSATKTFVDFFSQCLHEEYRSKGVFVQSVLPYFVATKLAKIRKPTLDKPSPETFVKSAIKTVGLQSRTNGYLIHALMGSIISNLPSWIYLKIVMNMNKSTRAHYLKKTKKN
# MCF7 [3] = experiment: Cytotoxicity against human estrogen-starved estrogen-sensitive MCF7 cells assessed as cell growth at 0.1 uM after 7 days by MTS assay relative to control; assay type: functional; conditions: MCF7, 168 h, read-out: Activity
# In short: (§2)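 MCF-7 (DMEM-F12) or T-47D (RPMI) cells are kept in medium with insulin (50 ng/mL) and 5% dextran-coated charcoal-treated FBS, seeded at 3000 cells/well. After 48 h, medium is replaced with medium containing compound, renewed every two days, and cells grow seven days. Growth is read by CellTiter 96 aqueous (MTS) assay as % proliferation vs basal control (0%). Scored −/+/++/+++ bands.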
# [4] = target: T3, 17-beta-hydroxysteroid dehydrogenase type 2 (Homo sapiens) (UniProt P37059); experiment: Inhibition of 17-beta HSD2 (unknown origin) transfected in HEK293 cells using [14C]E2 as substrate at 10 uM; assay type: cell-based; in short: as §1
# T3 sequence (whole entry): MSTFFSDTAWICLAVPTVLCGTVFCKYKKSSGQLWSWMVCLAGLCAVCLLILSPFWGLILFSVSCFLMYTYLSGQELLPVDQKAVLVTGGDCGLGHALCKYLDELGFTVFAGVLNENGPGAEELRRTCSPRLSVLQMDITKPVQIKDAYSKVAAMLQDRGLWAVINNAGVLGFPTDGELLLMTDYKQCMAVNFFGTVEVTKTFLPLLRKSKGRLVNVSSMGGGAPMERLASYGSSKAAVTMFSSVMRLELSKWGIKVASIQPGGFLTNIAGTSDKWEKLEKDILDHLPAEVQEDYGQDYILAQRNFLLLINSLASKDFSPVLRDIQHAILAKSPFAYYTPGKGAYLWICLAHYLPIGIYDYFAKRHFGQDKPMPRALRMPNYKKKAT
# MCF7 [5] = experiment: Cytotoxicity against human estrogen-starved estrogen-sensitive MCF7 cells assessed as cell growth at 1 uM after 7 days by MTS assay relative to control; assay type: functional; conditions: MCF7, 168 h, read-out: Activity; in short: as §2
# [6] = target: T4, 17-beta-hydroxysteroid dehydrogenase type 1 (Homo sapiens) (UniProt P14061); experiment: Inhibition of 17-beta HSD1 in human T47D cells assessed as transformation of [14C]E1 to [14C]E2 at 0.1 uM after 24 hrs by thin layer chromatography; assay type: cell-based
# T4 sequence (whole entry): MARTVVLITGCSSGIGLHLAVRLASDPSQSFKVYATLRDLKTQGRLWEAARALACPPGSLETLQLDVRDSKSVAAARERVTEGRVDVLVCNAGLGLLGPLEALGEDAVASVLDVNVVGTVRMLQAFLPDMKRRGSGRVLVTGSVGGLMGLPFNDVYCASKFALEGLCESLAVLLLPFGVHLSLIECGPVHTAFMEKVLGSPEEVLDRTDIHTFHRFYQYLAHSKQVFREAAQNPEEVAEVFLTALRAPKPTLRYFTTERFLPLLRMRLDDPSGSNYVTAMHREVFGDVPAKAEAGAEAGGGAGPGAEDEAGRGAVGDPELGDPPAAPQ
# In short: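 T-47D cells (endogenous 17β-HSD1) are seeded at 3000 cells/well in RPMI with insulin (50 ng/mL) and 5% charcoal-stripped FBS. After 24 h, compound (from EtOH stock, 0.1 μM final) is added with [14C]-E1 (60 nM) for 24 h. Steroids are extracted into diethyl ether, separated by silica TLC (toluene/acetone 4:1) and quantified. Mean ± SD of ≥2 independent experiments in triplicate.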
# Cytochrome P450 3A4 = Cytochrome P450 3A4 (Homo sapiens, UniProt P08684); experiment: Inhibition of CYP3A4 (unknown origin) by fluorescence assay; assay type: ADME
# In short: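 Commercial CYP3A4 kit with dibenzylfluorescein as substrate, read by fluorescence of its enzymatic product. Compound dissolved in DMSO/acetonitrile (5:95). IC50 from means of at least two experiments in triplicate.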
# T47D [7] = experiment: Cytotoxicity against human estrogen-starved estrogen-sensitive T47D cells assessed as cell growth at 0.1 uM after 7 days by MTS assay relative to control; assay type: functional; conditions: 168 h, read-out: Activity; in short: as §2
# T47D [8] = experiment: Cytotoxicity against human estrogen-starved estrogen-sensitive T47D cells assessed as cell growth at 1 uM after 7 days by MTS assay relative to control; assay type: functional; conditions: 168 h, read-out: Activity; in short: as §2
# Sequence of Cytochrome P450 3A4 (P08684 whole entry): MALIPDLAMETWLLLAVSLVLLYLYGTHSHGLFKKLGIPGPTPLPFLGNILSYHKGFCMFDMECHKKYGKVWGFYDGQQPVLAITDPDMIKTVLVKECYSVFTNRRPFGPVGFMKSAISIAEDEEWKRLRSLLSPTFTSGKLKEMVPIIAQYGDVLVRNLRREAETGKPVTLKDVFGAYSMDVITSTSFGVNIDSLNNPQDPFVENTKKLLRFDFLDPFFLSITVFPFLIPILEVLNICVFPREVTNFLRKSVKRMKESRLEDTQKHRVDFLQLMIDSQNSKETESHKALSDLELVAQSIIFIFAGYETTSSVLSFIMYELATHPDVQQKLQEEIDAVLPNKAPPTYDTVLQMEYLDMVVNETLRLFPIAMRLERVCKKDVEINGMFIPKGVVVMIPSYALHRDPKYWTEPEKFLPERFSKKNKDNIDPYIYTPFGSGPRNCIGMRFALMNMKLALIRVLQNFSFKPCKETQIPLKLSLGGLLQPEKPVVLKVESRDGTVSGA
SMILES,inhibition [6] [%],percent proliferation above basal control at 0.1 µM (MCF7 [3]) [%],percent proliferation above basal control at 1 µM (MCF7 [5]) [%],also measured
C[C@]12CC[C@@H]3c4ccc(O)cc4CC[C@H]3[C@@H]1C[C@H](Cc1cccc(C(N)=O)c1)[C@@H]2O,72,> 30,> 30,inhibition [1]: 0%; inhibition [2]: 6%; inhibition [4]: 0%; IC50 (Cytochrome P450 3A4): 1.5 µM
CCCN(CC)C(=O)c1ccc2c(c1)CC[C@@H]1[C@@H]2CC[C@]2(C)[C@@H](O)[C@@H](Cc3cccc(C(N)=O)c3)C[C@@H]12,10,0,0,–
CNC(=O)Cc1ccc2c(c1)CC[C@@H]1[C@@H]2CC[C@]2(C)[C@@H](O)[C@@H](Cc3cccc(C(N)=O)c3)C[C@@H]12,11,0,0,–
C[C@]12CC[C@@H]3c4ccc(C(N)=O)cc4CC[C@H]3[C@@H]1C[C@H](Cc1cccc(C(N)=O)c1)[C@@H]2O,2,0,15,–
C[C@]12CC[C@@H]3c4ccc(CO)cc4CC[C@H]3[C@@H]1C[C@H](Cc1cccc(C(N)=O)c1)[C@@H]2O,–,0,5,–
CCCCCCCN(C)[C@H]1CC[C@H]2C3CC[C@H]4NC(=O)CC[C@]4(C)[C@H]3CC[C@]12C (stereo partly drawn),–,–,–,inhibition [1]: 81%
C[C@]12CC[C@@H]3c4ccc(B(O)O)cc4CC[C@H]3[C@@H]1C[C@H](Cc1cccc(C(N)=O)c1)[C@@H]2O,36,> 30,> 30,–
C[C@]12CC[C@@H]3c4ccc(CCc5ccccc5)cc4CC[C@H]3[C@@H]1C[C@H](Cc1cccc(C(N)=O)c1)[C@@H]2O,17,–,–,percent proliferation above basal control at 0.1 µM (T47D [7]): 0%; % proliferation above basal control (0% = control) at 1 µM (T47D [8]): 0%
CN(C)C(=O)c1ccc2c(c1)CC[C@@H]1[C@@H]2CC[C@]2(C)[C@@H](O)[C@@H](Cc3cccc(C(N)=O)c3)C[C@@H]12,1,5,15,–
C[C@]12CC[C@@H]3c4ccc(C(=O)N5CCCC5)cc4CC[C@H]3[C@@H]1C[C@H](Cc1cccc(C(N)=O)c1)[C@@H]2O,3,0,0,–
C[C@]12CC[C@@H]3c4ccc(F)cc4CC[C@H]3[C@@H]1C[C@H](Cc1cccc(C(N)=O)c1)[C@@H]2O,10,0,5,–
C[C@]12CC[C@@H]3c4ccc(CN5CCCC5)cc4CC[C@H]3[C@@H]1C[C@H](Cc1cccc(C(N)=O)c1)[C@@H]2O,10,0,5,–
C[C@]12CC[C@@H]3c4ccc(N)cc4CC[C@H]3[C@@H]1C[C@H](Cc1cccc(C(N)=O)c1)[C@@H]2O,31,0,5,–
C[C@]12CC[C@@H]3c4ccc(C(=O)O)cc4CC[C@H]3[C@@H]1C[C@H](Cc1cccc(C(N)=O)c1)[C@@H]2O,3,5,> 30,–
CCCN(CC)Cc1ccc2c(c1)CC[C@@H]1[C@@H]2CC[C@]2(C)[C@@H](O)[C@@H](Cc3cccc(C(N)=O)c3)C[C@@H]12,14,0,0,–

# More lines, main results first:
inhibition [6] [%],SMILES,percent proliferation above basal control at 0.1 µM (MCF7 [3]) [%],percent proliferation above basal control at 1 µM (MCF7 [5]) [%],also measured
7,C[C@]12CC[C@@H]3c4ccc(CC(=O)O)cc4CC[C@H]3[C@@H]1C[C@H](Cc1cccc(C(N)=O)c1)[C@@H]2O,0,5,–
20,C[C@]12CC[C@@H]3c4ccc(CCCO)cc4CC[C@H]3[C@@H]1C[C@H](Cc1cccc(C(N)=O)c1)[C@@H]2O,–,–,percent proliferation above basal control at 0.1 µM (T47D [7]): 0%; % proliferation above basal control (0% = control) at 1 µM (T47D [8]): 5%
54,C[C@]12CC[C@@H]3c4ccc(CCI)cc4CC[C@H]3[C@@H]1C[C@H](Cc1cccc(C(N)=O)c1)[C@@H]2O,–,–,percent proliferation above basal control at 0.1 µM (T47D [7]): 0%; % proliferation above basal control (0% = control) at 1 µM (T47D [8]): 0%
18,C[C@]12CC[C@@H]3c4ccc(CCO)cc4CC[C@H]3[C@@H]1C[C@H](Cc1cccc(C(N)=O)c1)[C@@H]2O,5,5,–
30,C[C@]12CC[C@@H]3c4ccc(CBr)cc4CC[C@H]3[C@@H]1C[C@H](Cc1cccc(C(N)=O)c1)[C@@H]2O,0,0,–
19,CN(C)Cc1ccc2c(c1)CC[C@@H]1[C@@H]2CC[C@]2(C)[C@@H](O)[C@@H](Cc3cccc(C(N)=O)c3)C[C@@H]12,0,0,–
12,C[C@]12CC[C@@H]3c4ccc(CCCl)cc4CC[C@H]3[C@@H]1C[C@H](Cc1cccc(C(N)=O)c1)[C@@H]2O,–,–,percent proliferation above basal control at 0.1 µM (T47D [7]): 0%; % proliferation above basal control (0% = control) at 1 µM (T47D [8]): 0%
6,CCc1ccc2c(c1)CC[C@@H]1[C@@H]2CC[C@]2(C)[C@@H](O)[C@@H](Cc3cccc(C(N)=O)c3)C[C@@H]12,0,0,–
44,C[C@]12CC[C@@H]3c4ccc(CN)cc4CC[C@H]3[C@@H]1C[C@H](Cc1cccc(C(N)=O)c1)[C@@H]2O,> 30,> 30,–
